2 molecules from ChEMBL document CHEMBL4428077, “Synthesis and Biological Evaluation of N-((1-(4-(Sulfonyl)piperazin-1-yl)cycloalkyl)methyl)benzamide Inhibitors of Glycine Transporter-1” (J Med Chem, 2016) can be followed below.

The target in data set [1] is T1, Sodium- and chloride-dependent glycine transporter 1 (Homo sapiens) (UniProt P48067).
T1 sequence (whole entry): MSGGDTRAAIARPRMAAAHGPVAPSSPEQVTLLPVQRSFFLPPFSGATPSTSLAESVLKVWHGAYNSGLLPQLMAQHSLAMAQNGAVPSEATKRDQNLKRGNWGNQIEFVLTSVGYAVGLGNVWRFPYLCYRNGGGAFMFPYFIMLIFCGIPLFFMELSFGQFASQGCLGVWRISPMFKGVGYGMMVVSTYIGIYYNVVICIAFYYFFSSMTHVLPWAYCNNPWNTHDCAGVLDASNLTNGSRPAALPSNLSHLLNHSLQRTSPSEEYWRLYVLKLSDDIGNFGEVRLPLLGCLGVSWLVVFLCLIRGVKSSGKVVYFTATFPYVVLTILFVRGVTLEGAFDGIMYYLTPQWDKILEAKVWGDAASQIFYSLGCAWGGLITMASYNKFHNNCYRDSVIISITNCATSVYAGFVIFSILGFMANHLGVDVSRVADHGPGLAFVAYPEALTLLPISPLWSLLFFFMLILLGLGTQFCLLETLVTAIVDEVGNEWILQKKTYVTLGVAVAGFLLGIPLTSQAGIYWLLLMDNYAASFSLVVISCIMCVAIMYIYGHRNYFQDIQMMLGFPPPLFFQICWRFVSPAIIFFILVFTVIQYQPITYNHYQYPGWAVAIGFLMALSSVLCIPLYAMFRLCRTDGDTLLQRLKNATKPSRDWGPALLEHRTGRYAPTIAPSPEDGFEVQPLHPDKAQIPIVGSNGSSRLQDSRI
Description: Competitive inhibition of glycine transporter-1 (unknown origin) expressed in HEK293 cells at 0.62 to 17 nM in presence of [3H]glycine by scintillation proximity assay. The data set is classed as cell-based. In short, it runs like this:
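Whole-cell SPA glycine transport with transfected HEK-293 cells expressing GlyT-1. Increasing [³H]-glycine concentrations were run at several fixed inhibitor concentrations to derive B_max and K_d for glycine and judge the binding mode.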

The target in data set [2] is T2, Sodium- and chloride-dependent glycine transporter 1 (Homo sapiens, UniProt P48067).
T2 sequence (P48067 whole entry): T1 sequence (whole entry)
Description: Inhibition of glycine transporter-1B in human JAR cells assessed as reduction in [14C]glycine uptake preincubated for 10 mins followed by [14C]glycine addition measured after 3 hrs by scintillation proximity assay. The data set is classed as cell-based. The gist of the method:
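Whole-cell SPA in JAR cells, which endogenously express hGlyT-1b. Cells (50,000 per well) were attached overnight in RPMI/10% FBS at 37 °C, 5% CO₂. [¹⁴C]glycine was then added and incubated 3 h at 37 °C. The assay window was set with unlabeled glycine. A reference standard ran on each plate. IC₅₀ values are means of n ≥ 2.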
(In general: SPA uses beads or plates that emit light when radiolabelled molecules are held near them.)

Data set [3] in a line: Metabolic stability in human liver microsomes assessed as parent compound remaining at 3 uM incubated for 60 mins by LC-MS analysis. The format is ADME, Microsome. The note with it: read-out: Stability. For orientation: Liver microsomes are a subcellular fraction often used to study metabolism.

Each structure is given as a SMILES string. Calls of active or inactive are those of the source. No cut-off for these calls is given here.

Consider `CN(CC[C@@H](Oc1ccc(-c2ccccc2)cc1)c1ccc(F)cc1)CC(=O)O`, for which the inhibition result in data set [1] is “inactive”.

As for `Cn1cnc(S(=O)(=O)N2CCN(C3(CNC(=O)c4ccc(Cl)cc4Cl)CCCCC3)CC2)c1`, in data set [2], the IC50 (commonly the concentration at which inhibition is half-maximal) came out at 2.14 nM. Further, the remaining at 1 h, 3 µM in data set [3] turned out to be 5%.
